System: U2OS
Test: Multiplex assay against U2OS
Format: toxicity, cell-based
Settings: human
Method in brief: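 Live cells were stained at seeding with Hoechst33342, BioTracker Green Microtubule Cytoskeleton Dye, MitoTracker Red and Annexin V Alexa Fluor 680, then imaged on a CQ1 microscope at 37°C and 5% CO2 after compound addition. CellPathfinder machine-learning gating split cells into Hoechst high-intensity objects or normal cells. Normal cells were split into healthy, pyknosed or fragmented nuclei, and pyknosed cells into mitotic or apoptotic. Tubulin, mitochondrial-mass and membrane-permeability phenotypes are per cents of healthy-nucleus cells.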

[1] = 12 h, 1 µM, compound concentration 1 uM, replicate 1
[2] = 12 h, 1 µM, compound concentration 1 uM, replicate 2
[3] = 12 h, 10 µM, compound concentration 10 uM, replicate 1
[4] = 12 h, 10 µM, compound concentration 10 uM, replicate 2
[5] = 24 h, 1 µM, compound concentration 1 uM, replicate 1
[6] = 24 h, 1 µM, compound concentration 1 uM, replicate 2
[7] = 24 h, 10 µM, compound concentration 10 uM, replicate 1
[8] = 24 h, 10 µM, compound concentration 10 uM, replicate 2
[9] = 48 h, 1 µM, compound concentration 1 uM, replicate 1
[10] = 48 h, 1 µM, compound concentration 1 uM, replicate 2
[11] = 48 h, 10 µM, compound concentration 10 uM, replicate 1
[12] = 48 h, 10 µM, compound concentration 10 uM, replicate 2

Structure (SMILES): Cc1ccc2c(c1)c1c(n2CCc2ccc(C)nc2)CCN(C)C1 [LATREPIRDINE]
- Population Apoptotic (%) [1]: 53%
- Population Fragmented Nuclei (%) [1]: 8%
- Population Healthy Nuclei (%) [1]: 81%
- Population Hoechst High Intensity Objects (%) [1]: 7%
- Population Membrane Permeable-Phenotype (%) [1]: 6%
- Population Mitochondria Different-Phenotype (%) [1]: 46%
- Population Mitotic Cells (%) [1]: 46%
- Population Normal (%) [1]: 92%
- Population Pyknosed Nuclei (%) [1]: 9%
- Population Tubulin-Different-Phenotype (%) [1]: 42%
- Total Cell Count [1]: 147
- Population Apoptotic (%) [2]: 100%
- Population Fragmented Nuclei (%) [2]: 27%
- Population Healthy Nuclei (%) [2]: 67%
- Population Hoechst High Intensity Objects (%) [2]: 16%
- Population Membrane Permeable-Phenotype (%) [2]: 5%
- Population Mitochondria Different-Phenotype (%) [2]: 27%
- Population Mitotic Cells (%) [2]: 0%
- Population Normal (%) [2]: 83%
- Population Pyknosed Nuclei (%) [2]: 4%
- Population Tubulin-Different-Phenotype (%) [2]: 27%
- Total Cell Count [2]: 61
- Population Apoptotic (%) [3]: 47%
- Population Fragmented Nuclei (%) [3]: 11%
- Population Healthy Nuclei (%) [3]: 64%
- Population Hoechst High Intensity Objects (%) [3]: 7%
- Population Membrane Permeable-Phenotype (%) [3]: 21%
- Population Mitochondria Different-Phenotype (%) [3]: 97%
- Population Mitotic Cells (%) [3]: 52%
- Population Normal (%) [3]: 92%
- Population Pyknosed Nuclei (%) [3]: 24%
- Total Cell Count [3]: 142
- Population Apoptotic (%) [4]: 88%
- Population Fragmented Nuclei (%) [4]: 7%
- Population Healthy Nuclei (%) [4]: 65%
- Population Hoechst High Intensity Objects (%) [4]: 8%
- Population Membrane Permeable-Phenotype (%) [4]: 42%
- Population Mitochondria Different-Phenotype (%) [4]: 100%
- Population Mitotic Cells (%) [4]: 11%
- Population Normal (%) [4]: 91%
- Population Pyknosed Nuclei (%) [4]: 26%
- Population Tubulin-Different-Phenotype (%) [4]: 100%
- Total Cell Count [4]: 103
- Population Apoptotic (%) [5]: 47%
- Population Fragmented Nuclei (%) [5]: 6%
- Population Healthy Nuclei (%) [5]: 83%
- Population Hoechst High Intensity Objects (%) [5]: 3%
- Population Membrane Permeable-Phenotype (%) [5]: 4%
- Population Mitochondria Different-Phenotype (%) [5]: 38%
- Population Mitotic Cells (%) [5]: 52%
- Population Normal (%) [5]: 96%
- Population Pyknosed Nuclei (%) [5]: 10%
- Population Tubulin-Different-Phenotype (%) [5]: 30%
- Total Cell Count [5]: 166
- Population Apoptotic (%) [6]: 55%
- Population Fragmented Nuclei (%) [6]: 23%
- Population Healthy Nuclei (%) [6]: 67%
- Population Hoechst High Intensity Objects (%) [6]: 13%
- Population Membrane Permeable-Phenotype (%) [6]: 10%
- Population Mitochondria Different-Phenotype (%) [6]: 27%
- Population Mitotic Cells (%) [6]: 44%
- Population Normal (%) [6]: 86%
- Population Pyknosed Nuclei (%) [6]: 8%
- Population Tubulin-Different-Phenotype (%) [6]: 14%
- Total Cell Count [6]: 74
- Population Apoptotic (%) [7]: 71%
- Population Fragmented Nuclei (%) [7]: 12%
- Population Healthy Nuclei (%) [7]: 54%
- Population Hoechst High Intensity Objects (%) [7]: 8%
- Population Membrane Permeable-Phenotype (%) [7]: 24%
- Population Mitochondria Different-Phenotype (%) [7]: 97%
- Population Mitotic Cells (%) [7]: 28%
- Population Normal (%) [7]: 91%
- Population Pyknosed Nuclei (%) [7]: 33%
- Population Tubulin-Different-Phenotype (%) [7]: 100%
- Total Cell Count [7]: 172
- Population Apoptotic (%) [8]: 76%
- Population Fragmented Nuclei (%) [8]: 4%
- Population Healthy Nuclei (%) [8]: 56%
- Population Hoechst High Intensity Objects (%) [8]: 4%
- Population Membrane Permeable-Phenotype (%) [8]: 56%
- Population Mitochondria Different-Phenotype (%) [8]: 100%
- Population Mitotic Cells (%) [8]: 24%
- Population Normal (%) [8]: 95%
- Population Pyknosed Nuclei (%) [8]: 38%
- Total Cell Count [8]: 119
- Population Apoptotic (%) [9]: 40%
- Population Fragmented Nuclei (%) [9]: 4%
- Population Healthy Nuclei (%) [9]: 81%
- Population Hoechst High Intensity Objects (%) [9]: 2%
- Population Membrane Permeable-Phenotype (%) [9]: 6%
- Population Mitochondria Different-Phenotype (%) [9]: 11%
- Population Mitotic Cells (%) [9]: 59%
- Population Normal (%) [9]: 97%
- Population Pyknosed Nuclei (%) [9]: 13%
- Population Tubulin-Different-Phenotype (%) [9]: 22%
- Total Cell Count [9]: 150
- Population Apoptotic (%) [10]: 60%
- Population Fragmented Nuclei (%) [10]: 17%
- Population Healthy Nuclei (%) [10]: 75%
- Population Hoechst High Intensity Objects (%) [10]: 10%
- Population Membrane Permeable-Phenotype (%) [10]: 16%
- Population Mitochondria Different-Phenotype (%) [10]: 8%
- Population Mitotic Cells (%) [10]: 40%
- Population Normal (%) [10]: 89%
- Population Pyknosed Nuclei (%) [10]: 7%
- Population Tubulin-Different-Phenotype (%) [10]: 10%
- Total Cell Count [10]: 68
- Population Apoptotic (%) [11]: 64%
- Population Fragmented Nuclei (%) [11]: 14%
- Population Healthy Nuclei (%) [11]: 43%
- Population Hoechst High Intensity Objects (%) [11]: 6%
- Population Membrane Permeable-Phenotype (%) [11]: 28%
- Population Mitochondria Different-Phenotype (%) [11]: 90%
- Population Mitotic Cells (%) [11]: 35%
- Population Normal (%) [11]: 93%
- Population Pyknosed Nuclei (%) [11]: 41%
- Population Tubulin-Different-Phenotype (%) [11]: 95%
- Total Cell Count [11]: 240
- Population Apoptotic (%) [12]: 62%
- Population Fragmented Nuclei (%) [12]: 13%
- Population Healthy Nuclei (%) [12]: 44%
- Population Hoechst High Intensity Objects (%) [12]: 5%
- Population Membrane Permeable-Phenotype (%) [12]: 52%
- Population Mitochondria Different-Phenotype (%) [12]: 94%
- Population Mitotic Cells (%) [12]: 37%
- Population Normal (%) [12]: 95%
- Population Pyknosed Nuclei (%) [12]: 42%
- Population Tubulin-Different-Phenotype (%) [12]: 97%
- Total Cell Count [12]: 156

— ChEMBL document CHEMBL4689842, “EUbOPEN Chemogenomics Library wave 1” (2021)
